Compounds with a hit are over-represented: about 1.4% of the library has one in this group of screens.
CRFR2-BP antag – blocks CRF-induced signaling of the CRF-BP/CRF-R2 complex. inhibition, % at 11.8 µM. HEK293 CRF-R2/CRF-BP, CRF-induced calcium fluorescence. actives 0.59% (n = 350,000);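 active means inhibition of the ligand-induced calcium signal above about 50% at the single tested concentration, limit read from the data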
DDE Tn6 FP inh – DD(E)-Tn6 binding inhibition, primary FP screen | Fibrin DD(E) TRITC-Tn6 fluorescence polarization displacement | inhibition, % at 8.3 µM | actives 0.21% (n = 370,000);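 active means inhibition above a per-campaign cutoff: mean of compounds within control limits plus 3 SD, cut at about 15% in these data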;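 further: 0% = median of all compound wells on the plate and 100% = blocking peptide control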
Target sequence (P02675 whole entry, looked up): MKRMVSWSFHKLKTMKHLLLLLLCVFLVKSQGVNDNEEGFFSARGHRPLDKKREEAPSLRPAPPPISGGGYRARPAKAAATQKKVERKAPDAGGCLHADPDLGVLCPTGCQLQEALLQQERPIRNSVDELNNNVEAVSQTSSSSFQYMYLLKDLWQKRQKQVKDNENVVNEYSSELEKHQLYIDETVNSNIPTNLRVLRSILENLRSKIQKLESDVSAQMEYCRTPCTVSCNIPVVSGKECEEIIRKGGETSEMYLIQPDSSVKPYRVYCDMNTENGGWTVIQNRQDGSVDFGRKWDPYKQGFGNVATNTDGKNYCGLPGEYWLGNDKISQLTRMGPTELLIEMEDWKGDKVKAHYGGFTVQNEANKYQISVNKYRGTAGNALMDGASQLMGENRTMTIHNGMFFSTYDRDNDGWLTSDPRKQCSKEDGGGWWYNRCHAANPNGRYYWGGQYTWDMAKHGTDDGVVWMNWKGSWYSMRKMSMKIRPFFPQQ
Tn7 DDE FP – inhibitors of Tn7 peptide binding to human fibrin DD(E); P02675; FP displacement of FITC-Tn7 peptide from fibrin DD(E); 0% = median of compound wells per plate; inhibition, % at 8.3 µM; actives 0.13% (n = 370,000); AID 720508;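 active means inhibition above the mean of compounds falling within the control limits plus 3 SD of them, cut at about 14% in these data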;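 further: 0% = plate median of compound wells and 100% = 10 µM Aha-Tn7 peptide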
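Also added: labelled Tn7 tracer, 0.1 µM; Assay system: human fibrin DD(E) protein; Amount: 2 µM fibrin DD(E); Schedule: 10 min compound pre-incubation, 3 h probe incubation at room temperature; Repeats: one replicate per compound; Read-out basis: percent inhibition; Measured by: fluorescence polarization of the labelled Tn7 tracer.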
RTF Ca sens act – cardiac RTF calcium sensitization; IANBD-labeled TnC RTF fluorescence at EC20 calcium; 0% EC20 calcium, 100% full calcium; activation, % at 7.2 µM; actives 0.24% (n = 340,000);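 active means activation above the mean over all tested compounds plus 3 SD, cut at about 30% in these data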;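 further: rise in fluorescence read as greater calcium sensitivity of cardiac thin filaments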
Cardiac RTF inh – cardiac RTF calcium desensitization | IANBD-labeled cardiac RTF, Ca2+ fluorescence | actives 0.12% (n = 340,000) | P19429+P45379 | AID 493244 | inhibition, % at 7.15 µM;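 active means inhibition above the mean inhibition of all tested compounds plus 3 SD, cut at about 17% in these data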;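 further: assay run at fixed EC70 calcium of 1.6 mM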
CRFR2-BP ag – agonists of human CRF-binding protein/CRF-R2 receptor complex; actives 0.46% (n = 350,000); activation, % at 13.2 µM; AID 588473; HEK293 CRF-R2/CRF-BP, calcium dye fluorescence (FLIPR); percent of saturating CRF peptide response;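 active means activation of at least 50%, plus an integration ratio under a set limit after plate pattern correction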;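 further: plate controls were neutral control wells without compound for no effect and CRF at EC100 for full effect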
DDE Tn7 confirm – DD(E)-Tn7 binding inhibition, FP confirmation; FP displacement of TRITC-Tn7 peptide from DD(E); 0% set at plate's compound-well median; shares compounds with Tn7 DDE FP; actives 5% (n = 460); inhibition, % at 8.3 µM;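 active means inhibition above the campaign cutoff, the mean of compounds within control limits plus 3 SD, cut at about 14% in these data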;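 further: 100% = median FP of high control wells holding Aha-Tn7 inhibitor peptide; displacers lower polarization since freed probe rises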
DDE Tn7 FP ctr – DD(E)-Tn7 binding inhibition, counter-screen. actives 3% (n = 460). inhibition, % at 8.3 µM. fibrin DD(E), TRITC-Tn7 probe displacement, fluorescence polarization. shares compounds with Tn7 DDE FP;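 active means inhibition above the cutoff, the mean of compounds lying between the control bounds plus 3 SD of those compounds, cut at about 17% in these data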;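 further: 0% = median of compound sample wells and 100% = excess unlabeled Aha-Tn7 peptide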
DDE Tn6 FP ctr – DD(E)-Tn6 binding inhibition, counter-screen; shares compounds with DDE Tn6 FP inh; Fibrin DD(E), TRITC-Tn6 fluorescence polarization displacement; 0% = median of compound wells, not DMSO; inhibition, % at 8.3 µM; actives 2% (n = 680);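 active means inhibition above the mean of test compounds lying between the control limits plus 3 SD of those, cut at about 14% in these data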;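 further: 0% = median of compound wells and 100% = wells with Aha-Tn7 blocking peptide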
DDE Tn6 confirm – DD(E)-Tn6 binding inhibition, FP confirmation. actives 10% (n = 680). shares compounds with DDE Tn6 FP inh. inhibition, % at 8.3 µM. FP displacement of TRITC-Tn6 peptide from DD(E); 0% = per-plate median of test wells;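 active means inhibition above the mean of compounds lying within the control limits plus 3 SD, cut at about 16% in these data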;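 further: 100% = high control wells holding a competing inhibitor peptide at 10 µM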
* = called active by the depositor; i = inactive; · = no result given; + = active, no number.

SMILES	CRFR2-BP antag	DDE Tn6 FP inh	Tn7 DDE FP	RTF Ca sens act	Cardiac RTF inh	CRFR2-BP ag	DDE Tn6 FP ctr	DDE Tn6 confirm	others
CC1(C)c2ccccc2N2CCC(=O)NC21/C=C/c1ccco1 (stereo not given)	-18.9	17.2*	4.6	2.4	-15.0	4.8	-7.0	-9.5
CN(C)c1ccc(C=Cc2nccc3ccccc23)cc1	·	130.6*	29.5*	·	·	·	1.6	54.1*	DDE Tn7 confirm=1.6;DDE Tn7 FP ctr=54.1*
COc1cc(/C=N/NC(=O)c2ccncc2)ccc1OC(C)=O	1.8	6.8	-0.5	0.4	-16.8	-1.0	·	·
O=C1C=C(N2CCOCC2)c2cccc3cccc1c23	3.7	31.1*	24.6*	·	·	16.7	7.3	7.6	DDE Tn7 confirm=7.3;DDE Tn7 FP ctr=7.6
COC(=O)[C@@]12C[C@@H](CC(=O)NCc3cccc(C(F)(F)F)c3)C(=O)N(Cc3cccc4ccccc34)C1=CCC(C)(C)C2	·	8.3	-3.2	·	·	·	·	·
COc1cc(Cl)ccc1OC1(C)CCN(Cc2ccc(-c3ccccn3)cc2)C1 (stereo not given)	·	4.6	-1.2	·	·	·	·	·
O=S(=O)(Nc1cccc(-c2cn3cccnc3n2)c1)c1ccc(-c2ccccc2)cc1	-28.7	20.3*	-2.7	-5.0	-9.4	2.8	1.3	-6.0
CC(=O)OCC(=O)C1(O)CCC2C3CC(C)C4=CC(=O)C=CC4(C)C3(F)C(O)CC21C (stereo not given)	-11.6	-8.7	-4.6	-5.6	-1.6	1.7	·	·
Cc1cccc(NC(=O)c2sc(NC(=O)COc3ccccc3)c(C#N)c2C)c1C	19.1	-6.9	-7.8	-0.3	6.5	7.5	·	·
COCCN1C(=O)c2ccccc2C1c1nc2ccccc2[nH]1 (stereo not given)	·	4.8	9.6	·	·	·	·	·
Nc1nc(-c2ccccc2)c(N=Nc2cccc3ccccc23)s1	23.1	-5.3	7.5	-1.8	-7.8	3.2	·	·
O=S1(=O)c2c(NCc3ccco3)cccc2Oc2ccccc2CN1Cc1cn(Cc2cccc(F)c2)nn1	·	-3.6	-5.5	·	·	·	·	·
COc1ccc(CNC(=O)C[C@H]2C[C@H](C(=O)N3CCOCC3)[C@@]3(C)c4[nH]c5cc(-c6ccco6)ccc5c4CCN3C2=O)cc1OC	4.0	114.5*	45.8*	-2.1	0.4	-1.3	2.4	0.5	DDE Tn7 confirm=2.4;DDE Tn7 FP ctr=0.5
Cc1cccc(C)c1-n1nnnc1C1(C)CN(S(C)(=O)=O)CC(=O)N1Cc1ccc(F)cc1 (stereo not given)	·	16.0*	-4.5	·	·	·	-2.4	-4.7
CC(=O)OC12CCCN(C1)/C(=C/c1cccc(N(C)C)c1)C2 (stereo not given)	·	4.0	-0.6	·	·	·	·	·
N#CC1=C(N)Oc2ccc3ccc(O)cc3c2C1c1ccsc1 (stereo not given)	-43.9	168.6*	22.9*	98.9*	-106.4	70.6*	7.8	37.8*	DDE Tn7 confirm=7.8;DDE Tn7 FP ctr=37.8*
COc1ccc(C(=O)N(Cc2ccccc2)c2cccc(C)c2)cc1	-0.5	17.1*	1.4	-1.9	0.5	0.1	0.7	-2.6
COc1ccc(C)cc1S(=O)(=O)N1CCN(c2ccccc2)CC1	4.8	16.4*	3.4	0.0	-10.3	1.3	1.6	2.2
CCO/C(C)=N/Oc1cccc(N(C)C)c1	·	18.6*	7.9	·	·	·	3.0	1.8
CC(C)CC(O)(CC(C)C)c1cn(C(=O)N(c2ccccc2)c2ccccc2)nn1	·	4.0	6.9	·	·	·	·	·
O=C(CCN1C(=O)C2C3C=CC(C4CC34)C2C1=O)OCC(=O)c1ccccc1 (stereo not given)	-16.1	-4.2	-0.9	-1.6	4.6	-11.5	·	·
Nc1cnccc1C(=O)O	-19.4	45.9*	13.8*	38.7*	-49.4	24.2	-1.7	-3.1	DDE Tn7 confirm=-1.7;DDE Tn7 FP ctr=-3.1
Cc1ccccc1C(=O)N1CCC(C(=O)Nc2ccccn2)CC1	0.0	44.1*	2.4	-3.3	8.2	2.7	0.8	-3.9
Cc1cc2c(N)cccc2nn1	11.8	+	5.1	-5.5	3.9	11.2	0.0	17.6*
O=C1C[C@H](c2ccc3ccccc3c2)N=C2N1/C(=C\c1ccccc1)[C@@H](c1ccccc1C(F)(F)F)N2Cc1ccc2c(c1)OCO2	·	7.7	0.9	·	·	·	·	·
SMILES	CRFR2-BP antag	DDE Tn6 FP inh	Tn7 DDE FP	RTF Ca sens act	Cardiac RTF inh	CRFR2-BP ag	DDE Tn6 FP ctr	DDE Tn6 confirm	others
O=C(C(=O)N1CCCCCC1)c1c[nH]c2ccccc12	12.4	-4.4	-1.2	-4.8	-2.7	-1.5	·	·
C=CCN=C1NC(c2cccc(Cl)c2)C(C(=O)OC)=C(C)N1Cc1ccc(C(F)(F)F)cc1 (stereo not given)	·	7.7	8.1	·	·	·	·	·
Oc1ccc2[nH]cc(CCc3ccccc3)c2c1-c1ccccc1	·	0.3	-0.1	·	·	·	·	·
CC(C)C[C@@H]1COc2cc(Br)ccc2S(=O)(=O)N1Cc1cn(CCC2OCCO2)nn1	·	5.6	-7.9	·	·	·	·	·
CC1(C(=O)NS(=O)(=O)c2cccc(Cl)c2)CCN1C(=O)Cc1cc(F)ccc1F (stereo not given)	·	16.1*	-1.9	·	·	·	-2.4	-3.5
Cc1cccn2c(=O)c3cc(S(=O)(=O)c4ccccc4)c(=N)n(Cc4ccco4)c3nc12	6.9	-3.6	0.9	2.4	-4.7	1.2	·	·
COc1ccc(C(O)c2nc(/C=C/c3ccc(C(F)(F)F)cc3)cs2)cc1 (stereo not given)	·	2.1	-4.1	·	·	·	·	·
COc1ccccc1NS(=O)(=O)c1cc(NC(=O)c2sccc2C)ccc1N1CCOCC1	11.4	-3.3	1.4	-6.1	15.9	0.4	·	·
CC(C)C[C@H]1CN([C@@H](CC(C)C)CN2CCCC2CN2C(=S)NC[C@@H]2Cc2ccccc2)C(=S)N1CCc1ccccc1 (stereo not given in full)	·	-1.9	1.2	·	·	·	·	·
Cc1ccccc1C(=O)NCCN1CCOCC1	-3.1	3.8	-1.6	3.8	-10.3	0.6	·	·
Cc1cc(NS(=O)(=O)c2ccc(NC(=O)Cc3ccc([N+](=O)[O-])cc3)cc2)no1	-11.6	3.8	13.8*	1.0	1.9	1.3	·	·	DDE Tn7 confirm=-0.5;DDE Tn7 FP ctr=-2.1
CCOC(=O)NC(=O)/C(C#N)=C\Nc1sccc1C(=O)OC	-33.7	16.1*	16.8*	-0.1	-20.5	48.0	1.1	1.9	DDE Tn7 confirm=1.1;DDE Tn7 FP ctr=1.9
O=C1C(N2CCOCC2)=Cc2cccc3cccc1c23	-13.5	37.9*	21.9*	·	·	25.2	-0.1	16.5*	DDE Tn7 confirm=-0.1;DDE Tn7 FP ctr=16.5*
OCCN1CCN(CCOc2cccc(Cl)c2)CC1	21.2	16.6*	-7.2	2.0	-26.8	0.7	-0.3	-3.6
O=C(COC(=O)c1cc(-c2cccc3ccccc23)nc2ccccc12)NC1CCS(=O)(=O)C1 (stereo not given)	-36.1	29.8*	-4.7	21.2	-27.3	39.4	5.6	19.7*

Screening results (PubChem)
